From ChEMBL document CHEMBL2040721, “Potent direct inhibitors of factor Xa based on the tetrahydroisoquinoline scaffold” (Eur J Med Chem, 2012)
pIC50: −log10 of the molar value.

Columns and labels:
Coagulation factor X = Coagulation factor X (Homo sapiens, UniProt P00742); experiment: Inhibition of human factor 10a using chromogenic spectrozyme F10a as substrate after 10 mins by spectrophotometry
Outline: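 Human plasma FXa pre-incubated 10 min at 37 °C with inhibitor (twelve concentrations, 0.015–500 μM in well) in pH 7.4 buffer, then Spectrozyme FXa added. Initial rate of A405 rise gives residual activity relative to no-inhibitor control. Duplicate or triplicate; logistic fit gives IC50, efficacy and Hill slope. Organic solvent held constant, <2.5% v/v.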

Plasma [1] = experiment: Anticoagulant activity in human plasma assessed as concentration required to double the activated […] time incubated for 4 mins prior to CaCl2-challenge by fibrometry; assay type: functional
Plasma [2] = experiment: Anticoagulant activity in human plasma assessed as concentration required to double the prothrombin time incubated for 30 s prior to thromboplastin addition by fibrometry
Prothrombin = Prothrombin (Homo sapiens, UniProt P00734); experiment: Inhibition of human factor 2a using chromogenic spectrozyme TH as substrate after 10 mins by spectrophotometry
Coagulation factor VII = biological target: T1, Coagulation factor VII (Homo sapiens, UniProt P08709); experiment: Inhibition of human factor 7a using chromogenic spectrozyme 7a as substrate after 10 mins by spectrophotometry
T1 sequence (P08709 whole entry): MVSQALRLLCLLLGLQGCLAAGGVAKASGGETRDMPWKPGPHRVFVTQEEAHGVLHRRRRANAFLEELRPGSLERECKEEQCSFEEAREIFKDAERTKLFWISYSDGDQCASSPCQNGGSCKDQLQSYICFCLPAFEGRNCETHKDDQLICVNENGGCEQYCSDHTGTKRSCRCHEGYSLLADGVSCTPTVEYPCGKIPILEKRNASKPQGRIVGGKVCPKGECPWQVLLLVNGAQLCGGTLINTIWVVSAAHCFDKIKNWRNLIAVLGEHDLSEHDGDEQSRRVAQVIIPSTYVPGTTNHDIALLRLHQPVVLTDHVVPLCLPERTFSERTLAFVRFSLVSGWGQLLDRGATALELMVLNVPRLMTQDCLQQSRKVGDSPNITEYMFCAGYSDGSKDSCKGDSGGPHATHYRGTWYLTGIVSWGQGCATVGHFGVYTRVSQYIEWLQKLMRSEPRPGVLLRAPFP

Coagulation factor IX = Coagulation factor IX (Homo sapiens, UniProt P00740); experiment: Inhibition of human factor 9a using chromogenic spectrozyme 9a as substrate after 10 mins by spectrophotometry
Coagulation factor XI = Coagulation factor XI (Homo sapiens, UniProt P03951); experiment: Inhibition of human factor 11a using chromogenic S2366 as substrate after 10 mins by spectrophotometry
Coagulation factor XII = biological target: T2, Coagulation factor XII (Homo sapiens, UniProt P00748); experiment: Inhibition of factor 12a using chromogenic spectrozyme 12a as substrate after 10 mins by spectrophotometry
T2 sequence (P00748 whole entry): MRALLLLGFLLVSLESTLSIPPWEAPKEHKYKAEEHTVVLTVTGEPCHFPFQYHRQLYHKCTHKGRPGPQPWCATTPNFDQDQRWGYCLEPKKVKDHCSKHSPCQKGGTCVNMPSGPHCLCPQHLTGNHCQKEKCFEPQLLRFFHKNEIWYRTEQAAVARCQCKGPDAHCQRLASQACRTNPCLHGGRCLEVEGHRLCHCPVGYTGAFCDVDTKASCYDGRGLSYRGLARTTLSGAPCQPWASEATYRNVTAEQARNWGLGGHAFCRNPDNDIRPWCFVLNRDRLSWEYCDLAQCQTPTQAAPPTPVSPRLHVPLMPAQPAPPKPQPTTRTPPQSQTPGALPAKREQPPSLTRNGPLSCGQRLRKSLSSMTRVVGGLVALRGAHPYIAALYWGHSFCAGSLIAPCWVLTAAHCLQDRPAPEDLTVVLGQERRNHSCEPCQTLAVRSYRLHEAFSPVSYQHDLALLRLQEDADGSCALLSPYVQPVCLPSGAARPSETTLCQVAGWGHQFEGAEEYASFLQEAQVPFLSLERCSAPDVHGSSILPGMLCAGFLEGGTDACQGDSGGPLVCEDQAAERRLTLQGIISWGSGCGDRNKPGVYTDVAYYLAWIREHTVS

[3] = Inhibition of bovine trypsin using chromogenic S2222 as substrate after 10 mins by spectrophotometry; parameters: species or system Bos taurus
Chymotrypsinogen A = Chymotrypsinogen A (Bos taurus, UniProt P00766); experiment: Inhibition of bovine alpha-chymotrypsin using chromogenic spectrozyme CTY as substrate after 10 mins by spectrophotometry
Homo sapiens [4] = species: Homo sapiens; experiment: Selectivity index ratio of IC50 for human factor 2a to IC50 for human factor 10a
Homo sapiens [5] = species: Homo sapiens; experiment: Selectivity index ratio of IC50 for human factor 7a to IC50 for human factor 10a
Homo sapiens [6] = species: Homo sapiens; experiment: Selectivity index ratio of IC50 for human factor 9a to IC50 for human factor 10a
Homo sapiens [7] = species: Homo sapiens; experiment: Selectivity index ratio of IC50 for human factor 11a to IC50 for human factor 10a
Homo sapiens [8] = species: Homo sapiens; experiment: Selectivity index ratio of IC50 for factor 12a to IC50 for human factor 10a
[9] = Selectivity index ratio of IC50 for bovine trypsin to IC50 for human factor10a
[10] = Selectivity index ratio of IC50 for bovine alpha-chymotrypsin to IC50 for human factor10a

Chain of Coagulation factor X (P00742 41-179 limits assumed): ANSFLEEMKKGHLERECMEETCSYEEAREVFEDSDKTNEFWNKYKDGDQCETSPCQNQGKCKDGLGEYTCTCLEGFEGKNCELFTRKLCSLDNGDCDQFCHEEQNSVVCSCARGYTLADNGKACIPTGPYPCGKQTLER
Chain of Coagulation factor X (P00742 235-488 limits assumed): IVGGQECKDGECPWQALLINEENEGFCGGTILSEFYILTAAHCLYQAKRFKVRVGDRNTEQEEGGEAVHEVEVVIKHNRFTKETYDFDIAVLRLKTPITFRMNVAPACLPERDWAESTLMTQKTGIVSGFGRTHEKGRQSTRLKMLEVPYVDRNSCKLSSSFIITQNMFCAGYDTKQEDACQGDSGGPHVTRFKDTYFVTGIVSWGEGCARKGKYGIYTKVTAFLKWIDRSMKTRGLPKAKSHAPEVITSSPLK
Chain of Coagulation factor IX (P00740 47-191 limits assumed): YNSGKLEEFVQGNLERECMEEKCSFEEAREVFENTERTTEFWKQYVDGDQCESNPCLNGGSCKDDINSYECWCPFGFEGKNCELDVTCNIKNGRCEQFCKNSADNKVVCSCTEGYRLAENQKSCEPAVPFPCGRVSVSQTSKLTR
Chain of Coagulation factor IX (P00740 227-461 limits assumed): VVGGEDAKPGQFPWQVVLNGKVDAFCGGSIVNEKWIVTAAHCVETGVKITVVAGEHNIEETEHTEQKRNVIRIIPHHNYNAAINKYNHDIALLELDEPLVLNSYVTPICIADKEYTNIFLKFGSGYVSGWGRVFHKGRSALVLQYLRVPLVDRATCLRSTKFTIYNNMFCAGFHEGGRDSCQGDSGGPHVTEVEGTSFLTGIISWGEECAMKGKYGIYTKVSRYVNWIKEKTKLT
Chain of Coagulation factor XI (P03951 19-387 limits assumed): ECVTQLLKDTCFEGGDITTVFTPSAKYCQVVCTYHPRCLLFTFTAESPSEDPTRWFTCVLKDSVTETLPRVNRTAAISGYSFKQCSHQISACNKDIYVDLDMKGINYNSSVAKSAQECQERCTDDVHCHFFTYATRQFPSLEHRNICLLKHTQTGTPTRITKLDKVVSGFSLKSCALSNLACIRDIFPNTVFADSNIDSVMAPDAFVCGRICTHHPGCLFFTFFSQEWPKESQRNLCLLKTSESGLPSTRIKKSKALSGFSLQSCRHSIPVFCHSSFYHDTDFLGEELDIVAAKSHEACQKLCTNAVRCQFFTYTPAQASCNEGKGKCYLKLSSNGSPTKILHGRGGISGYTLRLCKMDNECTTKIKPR
Chain of Coagulation factor XI (P03951 388-625 limits assumed): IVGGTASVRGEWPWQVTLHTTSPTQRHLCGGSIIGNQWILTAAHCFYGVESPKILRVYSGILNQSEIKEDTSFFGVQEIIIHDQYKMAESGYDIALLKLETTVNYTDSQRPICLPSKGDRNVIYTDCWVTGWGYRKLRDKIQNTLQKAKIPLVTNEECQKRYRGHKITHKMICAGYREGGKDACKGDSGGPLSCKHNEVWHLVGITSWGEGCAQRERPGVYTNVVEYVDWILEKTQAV

Compound	pIC50 (Coagulation factor X)	further results
CN(C(=O)[C@@H]1Cc2ccccc2CN1C(=O)Cc1ccc(Cl)c(Cl)c1)c1ccc(N2CCCCC2=O)cc1	4.74	
COc1ccc(CC(=O)N2Cc3ccccc3C[C@H]2C(=O)N(C)c2ccc(N3CCCCC3=O)cc2)cc1	4.47	
O=C(Nc1ccc(N2CCCCC2)cc1)[C@@H]1Cc2ccccc2CN1C(=O)OCc1ccccc1	< 3.30	
COc1cc2c(cc1OC)CN(C(=O)Cc1ccc(Cl)cc1)[C@H](C(=O)N(C)c1ccc(N3CCCCC3=O)cc1)C2	5.11	
CN(C(=O)[C@@H]1Cc2ccccc2CN1C(=O)c1cccs1)c1ccc(N2CCCCC2=O)cc1	4.38	
COc1ccc(CC(=O)N2Cc3ccccc3C[C@H]2C(=O)N(C)c2ccc(N3CCCCC3=O)cc2)cc1OC	3.61	
CN(C(=O)[C@@H]1Cc2ccccc2CN1C(=O)Cc1ccc(Cl)cc1)c1ccc(N2CCCCC2=O)cc1	5.89	2aPTT (Plasma [1]): 80 µM; 2PT (Plasma [2]): 71 µM
Cc1c(C(=O)N2Cc3ccccc3C[C@H]2C(=O)Nc2ccc(N3CCOCC3=O)cc2)sc2ccc(Cl)cc12	5.27	2PT (Plasma [2]): 2160 µM
O=C(Nc1ccc(N2CCOCC2=O)cc1)[C@@H]1CC=CCN1C(=O)Cc1ccc(Cl)cc1	5.05	2aPTT (Plasma [1]): 810 µM; 2PT (Plasma [2]): 952 µM
CN(C(=O)[C@@H]1Cc2ccccc2CN1C(=O)c1ccc(Cl)s1)c1ccc(N2CCCCC2=O)cc1	4.25	
CC(=O)N1CCN(c2ccc(NC(=O)[C@@H]3Cc4ccccc4CN3C(=O)OCc3ccccc3)cc2)CC1	< 3.30	
O=C(Nc1ccc(N2CCCCC2=O)cc1)[C@@H]1Cc2ccccc2CN1C(=O)c1ccc(C(F)(F)F)cc1	4.88	
CN(C(=O)[C@@H]1CCCN(C(=O)c2ccc(Cl)s2)C1)c1ccc(N2CCCCC2=O)cc1	4.16	
CN(C(=O)[C@@H]1Cc2ccccc2CN1C(=O)OCc1ccccc1)c1ccc(N2CCOCC2=O)cc1	4.89	
CN(C(=O)[C@H](Cc1ccccc1)NC(=O)Cc1ccc(Cl)cc1)c1ccc(N2CCCCC2=O)cc1	4.27	
CN(C(=O)[C@@H]1CCCCN1C(=O)c1ccc(Cl)s1)c1ccc(N2CCCCC2=O)cc1	3.45	
CN(C(=O)[C@@H]1Cc2ccccc2CN1C(=O)OCc1ccccc1)c1ccc(N2CCCCC2=O)cc1	4.79	
O=C(Nc1ccc(N2CCOCC2=O)cc1)[C@@H]1[C@@H]2CC[C@H](C2)N1C(=O)Cc1ccc(Cl)cc1	5.00	2PT (Plasma [2]): 2347 µM
COc1ccc(C(=O)N2Cc3ccccc3C[C@H]2C(=O)N(C)c2ccc(N3CCCCC3=O)cc2)cc1	4.72	
CN(C(=O)[C@@H]1Cc2ccccc2CN1C(=O)Cc1ccc([N+](=O)[O-])cc1)c1ccc(N2CCCCC2=O)cc1	4.07	
Cc1ccc(C(=O)N2Cc3ccccc3C[C@H]2C(=O)N(C)c2ccc(N3CCCCC3=O)cc2)cc1	3.68	
CN(C(=O)[C@@H]1Cc2ccccc2CN1C(=O)c1ccc(Cl)cc1)c1ccc(N2CCCCC2=O)cc1	3.71	
CN(C(=O)[C@@H]1Cc2ccccc2CN1C(=O)c1cc(-c2ccc(Br)cc2)cs1)c1ccc(N2CCOCC2=O)cc1	< 3.30	
CN(C(=O)[C@@H]1Cc2ccccc2CN1C(=O)Cc1ccc(Cl)cc1)c1ccc(N2CCOCC2=O)cc1	5.96	

Compound	pIC50 (Coagulation factor X)	further results
CCN(C(=O)[C@@H]1Cc2ccccc2CN1C(=O)OCc1ccccc1)c1ccc(N2CCCCC2=O)cc1	4.70	
O=C(Nc1ccc(N2CCCCC2=O)cc1)[C@@H]1Cc2ccccc2CN1C(=O)OCc1ccccc1	5.00	
CN(C(=O)[C@H]1Cc2ccccc2CN1C(=O)Cc1ccc(C(F)(F)F)cc1)c1ccc(N2CCCCC2=O)cc1	3.51	
O=C(Nc1ccc(N2CCN(C(=O)c3cccs3)CC2)cc1)[C@@H]1Cc2ccccc2CN1C(=O)OCc1ccccc1	< 3.30	
CCN(C(=O)[C@@H]1Cc2ccccc2CN1C(=O)OCc1ccccc1)c1ccc(N2CCOCC2=O)cc1	4.72	
CN(C(=O)[C@@H]1Cc2ccccc2CN1C(=O)CCc1ncc(-c2ccc(Cl)cc2)o1)c1ccc(N2CCCCC2=O)cc1	3.99	
Cc1ccc(CC(=O)N2Cc3ccccc3C[C@H]2C(=O)N(C)c2ccc(N3CCCCC3=O)cc2)cc1	4.85	
CN(C(=O)[C@@H]1Cc2ccccc2CN1S(=O)(=O)Cc1ccc(Cl)cc1)c1ccc(N2CCCCC2=O)cc1	3.82	
CN(C(=O)[C@H]1CCCN(C(=O)Cc2ccc(Cl)cc2)C1)c1ccc(N2CCCCC2=O)cc1	3.43	
CN(C(=O)[C@@H]1Cc2ccccc2CN1C(=O)OC(C)(C)C)c1ccc(N2CCCCC2=O)cc1	3.66	
CC(C)N(C(=O)[C@@H]1Cc2ccccc2CN1C(=O)OCc1ccccc1)c1ccc(N2CCCCC2=O)cc1	4.72	
COc1ccc(CCC(=O)N2Cc3ccccc3C[C@H]2C(=O)N(C)c2ccc(N3CCOCC3=O)cc2)cc1	3.72	
O=C(Nc1ccc(N2CCOCC2=O)cc1)[C@H]1Cc2ccccc2CN1C(=O)Cc1ccc(Cl)cc1	6.57	pIC50 (Prothrombin): < 3.30; pIC50 (Coagulation factor VII): < 3.00; pIC50 (Coagulation factor IX): < 3.00; pIC50 (Coagulation factor XI): < 3.30; pIC50 (Coagulation factor XII): < 3.30; pIC50 [3]: < 4.00; pIC50 (Chymotrypsinogen A): 4.12; Ratio IC50 (Homo sapiens [4]): > 1850; Ratio IC50 (Homo sapiens [5]): > 3700; Ratio IC50 (Homo sapiens [6]): > 3700; Ratio IC50 (Homo sapiens [7]): > 1850; Ratio IC50 (Homo sapiens [8]): > 1850; Ratio IC50 [9]: > 370; Ratio IC50 [10]: 279; 2aPTT (Plasma [1]): 20.2 µM; 2PT (Plasma [2]): 17.1 µM
CCN(C(=O)[C@@H]1Cc2ccccc2CN1C(=O)Cc1ccc(Cl)cc1)c1ccc(N2CCOCC2=O)cc1	5.80	
O=C(Nc1ccc(N2CCOCC2=O)cc1)[C@@H]1Cc2ccccc2CN1C(=O)c1ccc(CCl)cc1	5.54	2aPTT (Plasma [1]): 614 µM; 2PT (Plasma [2]): 645 µM
CN(C(=O)[C@H]1Cc2ccccc2CN1C(=O)Cc1ccc(Cl)cc1)c1ccc(N2CCCCC2=O)cc1	6.05	
CN(C(=O)[C@@H]1Cc2ccccc2CN1C(=O)c1ccc(Cl)s1)c1ccc(N2CCOCC2=O)cc1	4.44	
COc1ccc(CCC(=O)N2Cc3ccccc3C[C@H]2C(=O)N(C)c2ccc(N3CCOCC3=O)cc2)c(OC)c1	< 3.30	
CN(C(=O)[C@H]1CCCCN1C(=O)c1ccc(Cl)s1)c1ccc(N2CCCCC2=O)cc1	4.00	
O=C(Nc1ccc(Cl)cc1)[C@@H]1Cc2ccccc2CN1C(=O)OCc1ccccc1	< 3.30	
CN(C(=O)[C@@H]1Cc2ccccc2CN1C(=O)Cc1ccc(Cl)cc1Cl)c1ccc(N2CCCCC2=O)cc1	5.89	2aPTT (Plasma [1]): 260 µM; 2PT (Plasma [2]): 219 µM
O=C(Nc1ccc(N2CCOCC2=O)cc1)[C@H]1CCCCN1C(=O)Cc1ccc(Cl)cc1	4.64	
CN(C(=O)[C@@H]1Cc2ccccc2CN1C(=O)Cc1ccc(C(F)(F)F)cc1)c1ccc(N2CCCCC2=O)cc1	3.47	
O=C(Nc1ccc(N2CCOCC2=O)cc1)[C@@H]1Cc2ccccc2CN1C(=O)OCc1ccccc1	5.22	2PT (Plasma [2]): 1387 µM
